# From PubChem BioAssay
# Some of the results follow. The source made the active and inactive calls. Rule as the data show it, unless noted: active = inhibition above about 25%; inactive = the rest.
# Key:
# [1] = molecular target: Nuclear receptor coactivator 1 (Homo sapiens) (UniProt Q15788); test: NCOA1 GAL4-fusion reporter inhibition – cell-based, luminescence, quadruplicate, confirmation (AID 588820;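 active = mean inhibition above 46.68%, the untreated control wells mean plus 3 SD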;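 also: 0% = DMSO wells and 100% = gossypol 36 µM treated wells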); conditions: HEK293 GAL4-SRC1 luciferase reporter, at 3.6 µM, stronger effect = higher value
# [2] = repression of VP16-driven luciferase reporter – cell-based, luminescence, high throughput, counter-screen for SRC1 inhibitor project (AID 588824); conditions: cell-based VP16 transactivation luciferase luminescence; at 3.6 µM; stronger effect = higher value
# [3] = system: transactivating tegument protein VP16 (Human herpesvirus 1); test: compounds suppressing VP16-driven luciferase signal – cell-based, luminescence, single concentration, counter-screen for SRC2 inhibitor project (AID 652007; in the data active = inhibition above about 36%); conditions: cell-based VP16 transactivation luciferase reporter, at 8.9 µM, stronger effect = higher value
# [4] = molecular target: Nuclear receptor coactivator 2 (Homo sapiens) (UniProt Q15596); test: inhibition of GAL4-SRC2 driven luciferase expression – cell-based, luminescence, HEK293, triplicate, confirmation (AID 652008;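 active = mean inhibition above 46.5%, the solvent-only control mean plus 3 SD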;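 also: 0% = DMSO-treated cells and 100% = Gossypol at 36 µM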); conditions: HEK293 GAL4-SRC2 luciferase reporter, at 8.9 µM, stronger effect = higher value
# [5] = VP16-driven transactivation reporter suppression – cell-based, luminescence, HEK293, counter-screen for COUP-TFII antagonist project (AID 687007; in the data active = inhibition above about 13%); conditions: HEK293 Gal4-VP16 luciferase reporter, at 8.5 µM, stronger effect = higher value
# [6] = molecular target: COUP transcription factor 2 (Homo sapiens) (UniProt P24468); test: retest of COUP-TFII reporter suppressors – cell-based, luciferase reporter, HEK293, triplicate, confirmation (AID 687008;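 active = mean inhibition over three repeats above a set limit taken from the earlier primary screen, cut at about 38% in these data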;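 also: 100% = cells given the luciferase reporter alone without the COUP-TF2 vector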); conditions: HEK293 NGFI-A luciferase reporter, luminescence; at 8.5 µM; stronger effect = higher value
# [7] = system: DAF-12 nuclear receptor (Heterodera glycines), GAL4-LBD fusion; test: hgDAF-12 GAL4 fusion reporter activation, retest – cell-based, luminescence, HEK293, GAL4-LBD fusion, confirmation (AID 743050;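 active = mean activation over triplicate wells above the hit cutoff derived from the earlier primary screen, cut at about 11% in these data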;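 also: 0% = DMSO low control and 100% = 2 mM sodium butyrate high control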); conditions: HEK293 GAL4-hgDAF12 luciferase reporter, agonist mode; at 6.8 µM; stronger effect = higher value; percent of butyrate response
# [8] = molecular target: Oxysterols receptor LXR-beta (Homo sapiens) (UniProt P55055); test: nonspecific reporter activation via LXR – cell-based, luminescence, HEK293, H. glycines campaign, counter-screen for hgDAF-12 agonist project, confirmation (AID 743051;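 active = mean activation of the triplicate above a set limit carried over from the primary screen, none filed active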); conditions: HEK293 Gal4-LXR luciferase reporter, 24 h; at 6.8 µM; stronger effect = higher value
# Summary of the method: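 Assay system: Gal4-LXR luciferase reporter HEK293 cells; times: 3 h cell plating, then 24 h compound exposure at 37 °C; signal: luciferase luminescence; benchmarks: DMSO low control, 0.68% final; replication: n 3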
# Nuclear receptor coactivator 1 (Homo sapiens), sequence (Q15788 whole entry, looked up, the tested form may be a part): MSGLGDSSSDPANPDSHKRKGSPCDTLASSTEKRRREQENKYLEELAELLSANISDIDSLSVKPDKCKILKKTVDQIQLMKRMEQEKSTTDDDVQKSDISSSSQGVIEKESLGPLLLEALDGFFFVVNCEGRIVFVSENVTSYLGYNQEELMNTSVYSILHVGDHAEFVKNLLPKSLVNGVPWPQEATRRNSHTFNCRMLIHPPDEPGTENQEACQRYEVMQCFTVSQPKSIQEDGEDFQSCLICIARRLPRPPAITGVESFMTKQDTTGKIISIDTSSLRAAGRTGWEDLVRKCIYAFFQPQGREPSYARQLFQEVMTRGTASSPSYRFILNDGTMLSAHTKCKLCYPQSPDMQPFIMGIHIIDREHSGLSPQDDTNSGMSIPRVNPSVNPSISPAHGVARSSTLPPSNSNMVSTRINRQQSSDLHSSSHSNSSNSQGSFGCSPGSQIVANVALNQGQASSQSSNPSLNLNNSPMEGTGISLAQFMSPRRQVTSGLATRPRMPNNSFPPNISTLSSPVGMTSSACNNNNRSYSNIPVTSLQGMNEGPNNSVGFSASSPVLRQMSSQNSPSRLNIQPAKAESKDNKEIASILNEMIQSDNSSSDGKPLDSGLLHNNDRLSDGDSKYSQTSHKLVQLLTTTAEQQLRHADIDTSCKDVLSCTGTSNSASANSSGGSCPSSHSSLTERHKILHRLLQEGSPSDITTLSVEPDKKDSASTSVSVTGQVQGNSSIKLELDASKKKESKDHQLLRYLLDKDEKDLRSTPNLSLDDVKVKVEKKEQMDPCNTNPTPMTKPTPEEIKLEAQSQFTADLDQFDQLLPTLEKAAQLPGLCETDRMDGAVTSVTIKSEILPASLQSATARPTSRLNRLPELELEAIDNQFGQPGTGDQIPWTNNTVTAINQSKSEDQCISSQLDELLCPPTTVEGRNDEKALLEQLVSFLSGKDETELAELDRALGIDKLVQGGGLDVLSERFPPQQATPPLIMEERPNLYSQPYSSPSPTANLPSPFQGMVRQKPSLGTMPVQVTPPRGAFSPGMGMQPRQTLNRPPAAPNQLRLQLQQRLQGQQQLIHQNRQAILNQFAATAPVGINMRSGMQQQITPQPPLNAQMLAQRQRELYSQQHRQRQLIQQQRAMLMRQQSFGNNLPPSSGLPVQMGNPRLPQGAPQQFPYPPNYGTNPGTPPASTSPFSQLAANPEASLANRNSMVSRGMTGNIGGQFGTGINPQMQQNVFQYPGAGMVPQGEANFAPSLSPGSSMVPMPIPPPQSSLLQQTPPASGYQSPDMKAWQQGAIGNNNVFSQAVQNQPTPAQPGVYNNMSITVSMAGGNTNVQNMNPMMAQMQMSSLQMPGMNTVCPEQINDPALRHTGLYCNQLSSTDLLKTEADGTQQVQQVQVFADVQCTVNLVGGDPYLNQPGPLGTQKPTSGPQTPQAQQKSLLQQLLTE
# Nuclear receptor coactivator 2 (Homo sapiens), sequence (Q15596 whole entry, looked up, the tested form may be a part): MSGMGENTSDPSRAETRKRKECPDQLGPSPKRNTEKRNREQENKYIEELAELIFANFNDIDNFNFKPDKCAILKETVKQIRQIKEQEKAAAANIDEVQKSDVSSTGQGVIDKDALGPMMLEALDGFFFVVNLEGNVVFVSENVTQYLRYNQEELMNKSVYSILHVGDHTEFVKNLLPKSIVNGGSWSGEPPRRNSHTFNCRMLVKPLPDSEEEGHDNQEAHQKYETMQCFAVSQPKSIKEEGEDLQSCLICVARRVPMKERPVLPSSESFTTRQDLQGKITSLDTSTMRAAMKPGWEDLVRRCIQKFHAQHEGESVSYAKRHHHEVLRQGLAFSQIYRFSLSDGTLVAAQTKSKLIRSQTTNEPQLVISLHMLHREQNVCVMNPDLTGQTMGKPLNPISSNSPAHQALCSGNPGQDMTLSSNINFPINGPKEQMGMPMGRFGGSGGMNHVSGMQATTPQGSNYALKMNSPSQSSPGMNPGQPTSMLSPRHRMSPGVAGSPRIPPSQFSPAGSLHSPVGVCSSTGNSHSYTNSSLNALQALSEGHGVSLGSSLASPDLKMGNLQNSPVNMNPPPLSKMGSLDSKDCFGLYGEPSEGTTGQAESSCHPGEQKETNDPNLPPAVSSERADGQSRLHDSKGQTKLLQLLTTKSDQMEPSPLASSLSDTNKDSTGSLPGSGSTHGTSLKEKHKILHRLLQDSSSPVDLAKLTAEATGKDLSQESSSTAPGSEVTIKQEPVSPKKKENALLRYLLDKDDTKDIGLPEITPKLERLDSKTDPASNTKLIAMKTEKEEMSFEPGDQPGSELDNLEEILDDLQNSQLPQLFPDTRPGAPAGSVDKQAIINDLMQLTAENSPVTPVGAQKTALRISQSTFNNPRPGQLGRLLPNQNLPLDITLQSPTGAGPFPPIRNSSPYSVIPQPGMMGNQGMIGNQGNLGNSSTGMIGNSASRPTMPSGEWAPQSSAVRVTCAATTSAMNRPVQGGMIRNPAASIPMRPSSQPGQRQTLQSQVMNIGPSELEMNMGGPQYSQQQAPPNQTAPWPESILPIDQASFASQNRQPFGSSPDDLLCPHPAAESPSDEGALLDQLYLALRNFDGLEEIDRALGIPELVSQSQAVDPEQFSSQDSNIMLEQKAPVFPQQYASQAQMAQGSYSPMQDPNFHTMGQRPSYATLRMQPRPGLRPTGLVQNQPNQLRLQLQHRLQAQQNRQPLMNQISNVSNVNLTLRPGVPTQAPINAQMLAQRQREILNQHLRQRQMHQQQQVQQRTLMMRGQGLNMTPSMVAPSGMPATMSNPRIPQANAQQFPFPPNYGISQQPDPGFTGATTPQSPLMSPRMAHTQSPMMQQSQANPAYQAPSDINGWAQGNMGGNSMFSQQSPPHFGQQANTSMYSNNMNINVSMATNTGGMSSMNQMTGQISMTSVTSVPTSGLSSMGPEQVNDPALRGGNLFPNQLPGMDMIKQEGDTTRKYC
# COUP transcription factor 2 (Homo sapiens), sequence (P24468 whole entry, looked up, the tested form may be a part): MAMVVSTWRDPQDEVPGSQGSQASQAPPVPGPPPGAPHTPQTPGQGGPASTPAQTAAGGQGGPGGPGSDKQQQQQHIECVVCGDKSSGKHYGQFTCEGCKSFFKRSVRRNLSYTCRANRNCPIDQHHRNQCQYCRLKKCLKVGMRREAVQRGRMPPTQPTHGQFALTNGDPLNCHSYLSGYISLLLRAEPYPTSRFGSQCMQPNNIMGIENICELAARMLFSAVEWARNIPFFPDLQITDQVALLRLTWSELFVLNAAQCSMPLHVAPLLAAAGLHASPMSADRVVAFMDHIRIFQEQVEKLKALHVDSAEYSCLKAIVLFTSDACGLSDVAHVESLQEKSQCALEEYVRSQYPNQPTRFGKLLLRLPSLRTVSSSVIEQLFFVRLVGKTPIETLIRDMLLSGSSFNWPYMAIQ
# Oxysterols receptor LXR-beta (Homo sapiens), sequence (P55055 whole entry, looked up, the tested form may be a part): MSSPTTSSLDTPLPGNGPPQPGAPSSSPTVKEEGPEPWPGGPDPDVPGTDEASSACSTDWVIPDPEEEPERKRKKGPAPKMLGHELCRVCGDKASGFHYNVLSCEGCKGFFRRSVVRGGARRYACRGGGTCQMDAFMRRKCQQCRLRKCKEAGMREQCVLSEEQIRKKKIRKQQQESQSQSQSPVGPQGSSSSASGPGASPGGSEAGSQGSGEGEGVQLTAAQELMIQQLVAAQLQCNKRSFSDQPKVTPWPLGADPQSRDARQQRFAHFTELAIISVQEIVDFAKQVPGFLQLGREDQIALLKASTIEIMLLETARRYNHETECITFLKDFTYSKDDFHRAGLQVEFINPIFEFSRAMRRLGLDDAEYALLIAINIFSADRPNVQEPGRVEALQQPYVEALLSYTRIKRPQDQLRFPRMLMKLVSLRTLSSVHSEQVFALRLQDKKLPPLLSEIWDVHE
Compound,inhibition [1],inhibition [2],inhibition [3],inhibition [4],inhibition [5],inhibition [6],activation [7],activation [8]
Cc1cc(NC2CCCC2)n2ncc(-c3ccccc3)c2n1,-78.1% (inactive),-34.6% (inactive),-46.2% (inactive),36.5% (inactive),–,–,–,–
C=CCNc1ncnc2ccc(Br)cc12,30.3% (inactive),21% (inactive),1.3% (inactive),42.1% (inactive),9.27% (inactive),22.7% (inactive),–,–
CNc1cncc(-c2ccc(NS(C)(=O)=O)cc2)n1,20.8% (inactive),31% (active),–,–,–,–,8.61% (inactive),0.06% (inactive)
CCn1ccnc1CN(C)Cc1cn[nH]c1-c1ccc(F)cc1F,30.6% (inactive),15.7% (inactive),-19.6% (inactive),10.5% (inactive),–,–,–,–
